Source: PubChem
Shown are actives, neighbours in structure and some others; about 2.8% of the full set was active somewhere.
NPY2 pot ag = NPY-Y2 potentiators or agonists, primary screen, cell-based. Neuropeptide Y receptor type 2 (Homo sapiens), P49146. cells expressing NPY-Y2, potentiator/agonist read-out. activation, % at 3.6 µM. actives 0.45% (n = 220,000); in the data active = activation above about 27%;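 also: cells stimulated with NPY near EC25 plus isoproterenol at EC100; 0% = vehicle plus submaximal agonist and 100% = vehicle plus saturating agonist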
Target sequence (P49146 whole entry, looked up): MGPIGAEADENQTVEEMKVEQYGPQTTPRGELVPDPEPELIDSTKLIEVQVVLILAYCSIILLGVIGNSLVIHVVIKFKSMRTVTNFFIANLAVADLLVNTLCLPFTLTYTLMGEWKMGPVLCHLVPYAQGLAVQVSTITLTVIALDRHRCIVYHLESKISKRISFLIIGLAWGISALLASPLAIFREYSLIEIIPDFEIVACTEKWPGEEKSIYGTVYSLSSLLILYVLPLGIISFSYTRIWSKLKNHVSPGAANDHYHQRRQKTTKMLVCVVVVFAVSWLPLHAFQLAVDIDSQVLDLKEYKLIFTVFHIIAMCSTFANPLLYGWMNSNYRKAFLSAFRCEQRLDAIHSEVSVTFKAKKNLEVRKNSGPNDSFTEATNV
EP2 antag = human EP2 receptor antagonists, primary screen, TR-FRET cAMP, C6 glioma cells. inhibition, % at 25 µM. C6 glioma cells expressing human EP2; cells stimulated with saturating PGE2. actives 0.52% (n = 260,000);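 active = percent inhibition above 40 after rounding to a whole number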;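 also: rat C6 glioma host cells with rolipram phosphodiesterase inhibitor present; the protocol text gives 20 µM as final concentration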
NPY-Y1 PAM-ag = NPY-Y1 receptor potentiators or agonists, primary screen, cell-based; actives 0.37% (n = 220,000); NPY-Y1 expressing cells, potentiator/agonist activation; Neuropeptide Y receptor type 1 (Homo sapiens), P25929; activation, % at 3.6 µM; in the data active = activation above about 33%, passing the limit was not always enough;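 also: cells stimulated with NPY at EC10 then isoproterenol at EC100; 0% = low agonist plus stimulus and 100% = saturating agonist plus stimulus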
NPY Y2 blocker = NPY-Y2 receptor antagonists, primary screen, cell-based. Neuropeptide Y receptor type 2 (Homo sapiens), P49146. NPY-Y2 expressing cells, antagonist mode. inhibition, % at 2.7 µM. actives 0.99% (n = 140,000); in the data active = inhibition above about 17%;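 also: 0% = vehicle with agonist challenge and 100% = reference antagonist with challenge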
EP2 modulator = EP2 receptor modulators, cAMP readout, primary screen, cell-based, HTRF cAMP, PGE2 stimulation. induction, % at 25 µM. EP2-expressing cells, cAMP HTRF FRET, PGE2 co-stimulation. AID 940, 2007. Prostaglandin E2 receptor EP2 subtype (Homo sapiens), P43116. actives 0.83% (n = 260,000);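 active = compounds whose cAMP rise, as percent of the full-agonist control response, exceeds 60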;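 also: rat C6 glioma line stably carrying human EP2 under a CMV promoter; the protocol text gives 20 µM as final concentration; 100% = response of wells given 1 µM PGE2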
NPY Y1 blocker = NPY-Y1 receptor antagonists, primary screen, cell-based | actives 1% (n = 200,000) | inhibition, % at 3.6 µM | HEK293-CNG Y1 cells, membrane potential fluorescence; NPY at EC95, then isoproterenol | AID 1040, 2008;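 active = inhibition above the campaign mean inhibition of all tested compounds plus 3 SD, cut at about 20% in these data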;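 also: 0% = DMSO wells given NPY plus isoproterenol and 100% = isoproterenol alone without NPY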
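Material: HEK293 cells co-expressing NPY Y1 receptor and cyclic-nucleotide gated channel. Timing: compound incubation 1 h at room temperature, readout 45 min post-stimulation. Signal: fluorescence, membrane potential probe.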
* marks the source's active call; other numbers are inactive results; / = no result given; ! = repeats disagree.

SMILES | NPY2 pot ag | EP2 antag | NPY-Y1 PAM-ag | NPY Y2 blocker | EP2 modulator | NPY Y1 blocker
Cc1cc(C)n(CC(O)COc2ccc3c(c2)CCC3)n1 (configuration not stated) | / | 7 | / | / | -54 | /
O=C1CCCC(O)=C1C(C#Cc1ccccc1)C1=C(O)CCCC1=O | -4 | 43* | -2 | 2 | -39 | -2
CC1=NN(c2ccc(Cl)cc2)C(=O)/C1=C\c1cccn1-c1ccc(S(N)(=O)=O)cc1 | 49* | 28 | 60* | -6 | -13 | -17
CCOC(=O)c1csc(N)c1-c1ccc([N+](=O)[O-])cc1 | -5 | 8 | 5 | / | 63* | /
CC(=O)C(C(C)=O)c1c(Cl)c(O)c(O)c2c(C(=O)c3ccccc3)coc12 | 9 | 57* | 4 | -3 | -27 | -3
COc1ccc(CN2CCc3nc(C)[nH]c(=O)c3C2)cc1 | / | / | / | / | -5 | /
Cn1c(=O)c2nc(NCc3ccccc3)cnc2n(C)c1=O | 11 | / | 7 | 1 | 65* | 0
Cc1ccc2nc(SCC(=O)Nc3ccccc3Cl)c(C#N)cc2c1 | / | 10 | / | / | -6 | /
O=C(c1cnccn1)N(Cc1cccs1)C1(C(=O)NC2CCCCC2)CCCCC1 | -19 | 6 | -38 | 21* | 29 | 38*
C/C=C/CSc1nc2c(c(=O)[nH]c(=O)n2C)n1Cc1cccc(C)c1 | / | 7 | / | / | 44 | /
Cc1ccc(-n2cc(CN3CCN(c4ccccn4)CC3)c(-c3ccc(F)cc3)n2)cc1 | 10 | 1 | -14 | / | 17 | 4
O=C(Nc1ccc(CN2CCCCC2)cc1)c1cccc(Br)c1 | 56* | 3 | 43* | 5 | -8 | 2
CCN(CC)c1ccc(/C=N/NC(=O)c2cccc(S(=O)(=O)Nc3ccccc3OC)c2)cc1 | 15 | 8 | 33 | / | -5 | 1
Cc1nc2c(c(=O)[nH]1)CCN(Cc1ccc(N3CCCCC3)cc1)C2 | / | 4 | / | / | -28 | /
Fc1ccc(C(c2nnnn2C2CCCC2)N(Cc2ccco2)CC2CCCO2)cc1 (configuration not stated) | 5 | 6 | -6 | 43* | 14 | 32*
CCOc1ccc(-c2cc(-c3ccc(OC)c(OC)c3)c(C#N)c(N)n2)cc1 | / | 12 | / | / | 80* | /
COc1cccc(-c2c(C#N)c(N)nc3c2c(=O)nc2sccn23)c1 | 0 | 2 | -4 | / | -6 | -1
COc1ccc(C2C(C(=O)Nc3cc(OC)c(OC)c(OC)c3)c3ccccc3C(=O)N2C)cc1 (configuration not stated) | 31* | 13 | 37* | / | 30 | -1
COc1ccccc1C(=O)N/C(=C\c1ccc(Br)cc1)C(=O)NCCO | 3 | 12 | -9 | 3 | 33 | -3
COP(=O)(OC)c1nc(-c2cccc3ccccc23)oc1NCCc1ccccc1 | 6 | 7 | -9 | 7 | 46 | 7
O=C(NCc1ccc2c(c1)OCO2)c1cc([N+](=O)[O-])ccc1N1CCCCC1 | -1 | 5 | -21 | 23* | 31 | 25*
Cc1ccc(C(C)C)c(OCC(O)CN2CCOCC2)c1 (configuration not stated) | 76* | 7 | 89* | 1 | 4 | -13
C[N+]1(CCCC[N+]2(C)CCCCCCC2)CCCCCCC1 | / | 46* | / | / | 20 | /
C=CCN1C(=O)C2C(C(=O)NC3CCCCC3C)C3(C)C=CC2(O3)C1C(=O)NCc1ccccc1 (configuration not stated) | / | 7 | / | / | -23 | /
COC(=O)/C(=C\c1ccc(-c2cc(Cl)ccc2Cl)o1)C(C)=O | / | 50* | / | / | -98 | /
Cc1nc2sc3c(c2c2nnc(SCC(=O)Nc4ccc5c(c4)OCCO5)n12)CCCC3 | / | 4 | / | / | -21 | /
COc1ccc(-c2noc(COc3ccc4c(c3)OCO4)n2)cc1OC | -23 | 10 | -23 | 12 | -47 | 26*
CCCCNc1nc(N)nc(-c2cc(Cl)ccc2O)n1 | -3 | 9 | -6 | -1 | 64* | 3
